Test: Cytotoxicity against rat H9c2 cells assessed as cell viability at 3.125 to 200 ug/ml after 48 hrs by MTT assay
Format: cell-based
Conditions: read-out: Activity
In short: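 Rat H9c2 cardiac myoblasts maintained in high-glucose DMEM with 10% heat-inactivated FBS and antibiotics at 37 °C, 5% CO₂. Subconfluent cells exposed 48 h to 3.125–200 μg/ml. MTT (5 mg/ml) added for 45 min at 37 °C; formazan dissolved in acid isopropanol, absorbance read at 570 nm (reference 655 nm). Viability relative to untreated controls; triplicate.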

Question: Which viability at 48 h does the source give for C/C(=N\NC(=S)NCc1ccccc1)c1c(O)ccc2ccc(=O)oc12 here?
Answer: > 80%

Question: Which viability at 48 h does the source give for C/C(=N\NC(=S)NC12CC3CC(CC(C3)C1)C2)c1c(O)ccc2ccc(=O)oc12 here?
Answer: > 80%

Question: Which viability at 48 h does the source give for C/C(=N\NC(=S)N1CCC(Cc2ccccc2)CC1)c1c(O)ccc2ccc(=O)oc12 here?
Answer: > 80%
